Measured values as given in ChEMBL document CHEMBL1250460, “Rational conversion of noncontinuous active region in proteins into a small orally bioavailable macrocyclic drug-like molecule: the HIV-1 CD4:gp120 paradigm” (Bioorg Med Chem, 2010).
Active and inactive are the calls of the source. The calls are words filed in the database; no cut-off is given here.

Key:
[1] = system: HeLa; assay: Inhibition of HIV1 gp120 binding to CD4 assessed as inhibition of CD4 expressing human HeLa cells by MAGI assay; assay type: cell-based; conditions: Human immunodeficiency virus 1
Procedure, shortened: (§1)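 MAGI assay: HeLa-CD4+ beta-gal cells seeded at 15 × 10³ per well, infected with HIV-1 HXB2 with or without inhibitor in the presence of DEAE-dextran. Two days after infection, cells fixed in 1% formaldehyde/0.2% glutaraldehyde in PBS. Stained with ferro/ferricyanide (4 mM each), 2 mM MgCl₂ and 0.4 mg/mL X-Gal. Blue cells counted by light microscopy.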

[2] = Tmax in Wistar rat at 10 mg/kg, po; assay type: ADME, organism-based; set-up: dose 10 mg/kg, route oral; conditions: in vivo
Procedure, shortened: (§2)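 Conscious male Wistar rats (275 ± 20 g, n = 5 per route) with jugular vein cannula implanted 24 h before dosing. Given 1 mg/kg IV bolus or 10 mg/kg by oral gavage, dissolved in water. Heparinized blood sampled at several times up to 24 h. Plasma separated by centrifugation (4000 g, 5 min, 4 °C), stored at −70 °C. Parameters from noncompartmental analysis.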

[3] = Half life in Wistar rat at 10 mg/kg, po; assay type: ADME, organism-based; set-up: dose 10 mg/kg, route oral; conditions: in vivo; procedure, shortened: as §2
[4] = Tmax in Wistar rat at 1 mg/kg, iv; assay type: ADME, organism-based; set-up: dose 1 mg/kg, route intravenous; conditions: in vivo; procedure, shortened: as §2
[5] = Cmax in Wistar rat at 1 mg/kg, iv; assay type: ADME, organism-based; set-up: dose 1 mg/kg, route intravenous; conditions: in vivo; procedure, shortened: as §2
[6] = Oral bioavailability in Wistar rat at 10 mg/kg; assay type: ADME, organism-based; conditions: in vivo; procedure, shortened: as §2
[7] = system: Rattus norvegicus; assay: AUC in Wistar rat at 10 mg/kg, po; assay type: ADME, organism-based, Plasma; set-up: dose 10 mg/kg, route oral; conditions: in vivo; procedure, shortened: as §2
[8] = system: Rattus norvegicus; assay: Volume of distribution at steady state in Wistar rat at 10 mg/kg, po; assay type: ADME, organism-based; set-up: dose 10 mg/kg, route oral; conditions: in vivo; procedure, shortened: as §2
[9] = Cmax in Wistar rat at 10 mg/kg, po; assay type: ADME, organism-based; set-up: dose 10 mg/kg, route oral; conditions: in vivo; procedure, shortened: as §2
[10] = system: Human immunodeficiency virus 1; assay: Antiviral activity against HIV1 assessed as reduction in infection; assay type: functional; procedure, shortened: as §1

Tmax [2] | half-life [3] | Tmax [4] | Cmax [5] | bioavailability [6] | AUC [7] | Vdss [8] | Cmax [9] | SMILES | inhibition [1] | inhibition (INH) [10]
 |  |  |  |  |  |  |  | N=C(N)NCCCC1NC(=O)CCCCCC(=O)NC(Cc2ccc(O)cc2)CN(CC(N)=O)C1=O (stereo unspecified) | inactive | 
18 min | 73 min | 5 min | 102 ng/mL | 10% | 21770 ng·min/mL | 0.6 L/kg | 866 ng/mL | N=C(N)NCCCC1NC(=O)CCCCCC(=O)NC(Cc2ccccc2)CN(CC(N)=O)C1=O (stereo unspecified) | Active | 80%
